Source: PubChem
The list is not random: actives were taken first. Their share in the collection is about 2.1%.
CCR6 antag: antagonists of human CCR6 receptor. P51684. CHO-K1 CCR6 PathHunter beta-arrestin, luminescence, CCL20-stimulated. inhibition, % at 20 µM. hit rate 0.49% among 340,000. AID 493098;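 active = compounds whose inhibition of the agonist-driven luminescence signal at 20 µM reaches about 50%, limit read from the data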;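 also: cells stimulated with CCL20 at 14 nM final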
APJ agonist: APJ receptor agonism. activation, % at 20 µM. CHO-K1 APJ PathHunter beta-arrestin, luminescence; 0% DMSO wells, 100% apelin. P35414. AID 2520. hit rate 0.11% among 330,000;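 active = activation more than six SD over the plate average, tested at 20 µM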
Target sequence (P35414 whole entry, looked up): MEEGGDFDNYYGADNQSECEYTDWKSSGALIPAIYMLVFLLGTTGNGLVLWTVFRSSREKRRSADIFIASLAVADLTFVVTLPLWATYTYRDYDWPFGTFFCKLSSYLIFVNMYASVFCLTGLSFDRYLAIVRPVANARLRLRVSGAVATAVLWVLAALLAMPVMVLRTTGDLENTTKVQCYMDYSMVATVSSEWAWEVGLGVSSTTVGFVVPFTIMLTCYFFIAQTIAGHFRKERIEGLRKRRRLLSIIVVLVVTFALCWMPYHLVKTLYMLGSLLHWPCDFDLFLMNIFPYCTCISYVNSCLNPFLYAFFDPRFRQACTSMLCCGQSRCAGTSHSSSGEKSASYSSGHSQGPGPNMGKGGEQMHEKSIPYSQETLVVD
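Assay system: engineered CHO-K1 APJ arrestin reporter cells; Amount: 1000 CHO-K1 reporter cells seeded per well; Dosing: one dose, 20 µM compound, 1% DMSO; Times: compound stimulation 90 min at 25 °C, detection 60 min; Measured by: luminescent beta-gal fragment complementation, chemiluminescent substrate; Read-out: APJ–arrestin association signal; Controls: DMSO vs Apelin-13 10 nM.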
EBI2 block: blocks human EBI2 receptor beta-arrestin signaling. EBI2 beta-arrestin recruitment, luminescence, 7a,25-OHC stimulated. inhibition, % at 5 µM. hit rate 0.81% among 360,000. AID 651636; in the data active = inhibition above about 38%;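 also: enzyme fragment complementation signal reports receptor beta-arrestin coupling in cells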
HTR2A ag: activates the mouse 5-HT2A serotonin receptor | hit rate 0.66% among 360,000 | CHO-K1 mHTR2A beta-arrestin complementation, luminescence; percent of 30 µM serotonin response | P35363 | activation, % at 7.6 µM;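 active = activation above a run cutoff, the mean activation of all tested compounds plus 3 SD, cut at about 14% in these data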
APJ antagonist: antagonists of human APJ apelin receptor | P35414 | CHO-K1 APJ beta-arrestin complementation, luminescence | inhibition, % at 20 µM | hit rate 0.32% among 330,000 | AID 2521;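 active = inhibition above about 40% at 20 µM, limit read from the data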;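 also: cells challenged with 10 nM apelin-13 agonist together with compound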
CXCR6 block: blocks human CXCR6 beta-arrestin recruitment. O00574. CHO-K1 PathHunter CXCR6 beta-arrestin, luminescence. inhibition, % at 20 µM. hit rate 0.36% among 360,000. AID 602244; in the data active = inhibition above about 34%, passing the limit was not always enough;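 also: antagonist mode with CXCL16 agonist at 10 nM final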
Each line names hits and unclear results; the compound was inactive in the other large screens.

Cc1cc2nc(/C(C#N)=C\c3ccc(-c4ccccc4C(=O)O)o3)[nH]c2cc1C	none
COCCNc1nc(NCC2CCCCC2)c2sc(-c3ccccc3)cc2n1	none (no result: CCR6 antag, APJ agonist, APJ antagonist)
COc1ccc(N2CCN(CC(=O)NC(=O)NCc3ccccc3)CC2)cc1	none
COc1ccc(S(=O)(=O)Oc2ccc3ccccc3c2)cc1	none
O=C1/C(=C/c2ccc(O)c([N+](=O)[O-])c2)SC(=S)N1Cc1ccccc1	CCR6 antag 54, APJ antagonist 50, CXCR6 block 44
CC(C)CN(CCNC(=O)CN1C(=O)CSc2ccc(S(=O)(=O)N3CCOCC3)cc21)CC(C)C	none
Cc1ccc(NC(=O)CN(C)C(=O)c2ccc(Sc3nncn3C)c([N+](=O)[O-])c2)cc1	none
COCCNc1nc(NCCNC(C)=O)c2sc(-c3ccccc3)cc2n1	none (no result: CCR6 antag, APJ agonist, APJ antagonist)
CC1=C(C)/C(=N\OS(=O)(=O)c2ccc(C)cc2)C=CC1=O	CCR6 antag 76.3, CXCR6 block 54.6 (no result: APJ agonist, APJ antagonist)
O=C1/C(=C\c2cccc([N+](=O)[O-])c2O)SC(=S)N1Cc1ccccc1	CCR6 antag 64, CXCR6 block 46 (no result: APJ agonist, APJ antagonist)
O=C1/C(=C\c2ccc(O)cc2)SC(=S)N1Cc1ccccc1	CCR6 antag 51
Cc1ccc(/C=C/C(=O)c2c(C)nc3ccccn23)cc1	none
COC(=O)/C(C#N)=C/c1c(N2CCN(c3cccc(Cl)c3)CC2)nc2c(C)cccn2c1=O	none
CS(=O)(=O)N(CC(=O)N1CCC(C(N)=O)CC1)c1ccc(Cl)c(C(F)(F)F)c1	none
N#Cc1ccccc1Cn1cc(/C=C/[N+](=O)[O-])c2ccccc21	CCR6 antag 55.0
Cn1nnc2c[n+](CC(=O)c3ccc(Cl)cc3)cc(Br)c21	none
CCOc1ccc(C(=O)NC(=S)Nc2ccc(NC(=O)CC)cc2)cc1[N+](=O)[O-]	CCR6 antag 55.9
N=C1S/C(=C\c2ccc(-c3cccc(Cl)c3)o2)C(=O)N1c1nccs1	CCR6 antag 82, EBI2 block 67, CXCR6 block 54 (no result: APJ agonist, APJ antagonist)
Oc1ccc(/C=N/Nc2ccnc3cc(Cl)ccc23)c(O)c1	EBI2 block 46
Cc1n[nH]c(C)c1Sc1ccccc1N=Cc1cc(Cl)cc([N+](=O)[O-])c1O	CXCR6 block 54.8
Cc1cc(N2C(=O)C=CC2=O)c([N+](=O)[O-])cc1C	CXCR6 block 85 (no result: CCR6 antag)
O=C(/C=C/c1ccccc1)c1cc(Br)ccc(=O)c1O	CCR6 antag 59.2
CCCCNc1c(-c2ccc(-c3ccc(OC)cc3)c(OC)c2)nc2ccccn12	EBI2 block 54
Cc1ccc(NC(=O)Nc2nnc(Cc3ccc([N+](=O)[O-])cc3)s2)cc1	CCR6 antag 62.1
Cc1ccc(C(=O)NC2CCS(=O)(=O)C2)cc1S(=O)(=O)N1CCCC1 (stereo unspecified)	none
O=C(CN1C(=O)/C(=C\c2ccccc2Br)Oc2ccccc21)NCCCN1CCOCC1	CCR6 antag 68
C/C=C(\C)C(=O)OC1[C@H](OC(C)=O)C2(CO)C(CC1(C)C)C1=CCC3C4(C)CCC(O[C@@H]5O[C@H](C(=O)O)[C@@H](O[C@@H]6O[C@H](CO)[C@@H](O)[C@H](O)[C@H]6O)[C@H](O)[C@H]5O[C@H]5O[C@H](CO)[C@@H](O)[C@H](O)[C@H]5O)[C@](C)(CO)C4CCC3(C)[C@]1(C)C[C@H]2O (stereo partly specified)	CCR6 antag 95, HTR2A ag 15, CXCR6 block 82 (no result: APJ agonist, APJ antagonist)
CCN(Cc1nc(-c2ccc(OC)c(OC)c2)no1)C(=O)c1ccoc1C	none
Cc1c([N+](=O)[O-])cc(N2C(=O)C=CC2=O)cc1[N+](=O)[O-]	CXCR6 block 52 (no result: CCR6 antag, APJ agonist, APJ antagonist)
COC(=O)c1ccccc1NC1=C/C(=N\S(=O)(=O)c2ccc(C(=O)O)cc2)c2ccccc2C1=O	CCR6 antag 55.0
Cc1ccc(OCCN2C(=O)C(=O)c3cc(C)ccc32)cc1	CCR6 antag 51.7
CCOc1ccccc1Nc1ncccc1C(=O)N1CCCC1	none
CCn1c2ccccc2c2nc3ccccc3nc21	none
O=C(Nc1cccc(C(F)(F)F)c1)c1ccc2nc(-c3ccco3)c(-c3ccco3)nc2c1	HTR2A ag 15.6
CNC(=S)N1N=C(c2ccc(C)cc2)CC1c1cc(OC)ccc1OC (stereo unspecified)	none
CCOC(=O)CS(=O)(=O)c1nc(-c2ccc(F)cc2)cc(C(F)(F)F)n1	CCR6 antag 52.2, EBI2 block 60.1, CXCR6 block 66.9
O=C(O)c1ccc(CSc2nnc(-c3ccccc3Br)o2)cc1	HTR2A ag 16
Cc1cc(OCC(=O)NNC(=S)NC(=O)c2cccs2)ccc1Cl	none
CCOC(=O)c1ccc(S(=O)(=O)N2CCN(S(=O)(=O)CC)CC2)cc1	none
O=C(c1ccc(Cl)cc1)N(c1ccccn1)C1CCCCC1	none
